Screening data (PubChem BioAssay)
FGF22 binding: binders of human FGF22 protein, primary screen, FGF22 synaptogenesis inhibitor project, biophysical, thermal shift, single point. AID 651658, 2012. Fibroblast growth factor 22 (Homo sapiens), Q9HCT0. 340,000 compounds, 1.5% hits. recombinant FGF22 thermal shift, SYPRO orange fluorescence; percent of sucrose octasulfate shift, DMSO zero. activity (Tm shift, normalised), % at 9.99 µM;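 active means mean Tm shift, scaled 0 neutral to 100 positive control, at about 1.3% or above, every replicate too, limit read from the data; inconclusive means no clear call, values can overlap the other calls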
Target sequence (Q9HCT0 whole entry, looked up): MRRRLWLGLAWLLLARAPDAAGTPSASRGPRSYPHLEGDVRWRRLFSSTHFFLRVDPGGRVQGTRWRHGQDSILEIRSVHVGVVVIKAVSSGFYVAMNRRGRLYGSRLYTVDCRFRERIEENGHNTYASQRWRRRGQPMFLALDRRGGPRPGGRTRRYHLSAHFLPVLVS
ARNT TACC3 PPI: disruptors of ARNT/TACC3 protein interaction, primary screen, biochemical, AlphaScreen, single concentration; Transforming acidic coiled-coil-containing protein 3 (Homo sapiens), Q9Y6A5; AlphaScreen His-ARNT PAS-B/GST-TACC3 binding, luminescence; TACC3 fragment carries E629A point mutation; inhibition, % at 9.99 µM; 390,000 compounds, 0.66% hits; AID 623870, 2012;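 active means mean inhibition of replicates at least 50% and at least half of replicates each reaching 50%; inconclusive means half or more replicates reach 50% but mean below 50%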
SIRT5 inh: SIRT5 desuccinylase inhibitors, primary screen, biochemical, fluorescence imaging, single point, set 5; Purified SirT5, succinyl-peptide AMC, trypsin-coupled fluorescence; inhibition, % at 15 µM; 330,000 compounds, 1.1% hits; in the data active means inhibition above about 15%; inconclusive means no clear call, values can overlap the other calls
Target sequence (Q9NXA8 whole entry, looked up): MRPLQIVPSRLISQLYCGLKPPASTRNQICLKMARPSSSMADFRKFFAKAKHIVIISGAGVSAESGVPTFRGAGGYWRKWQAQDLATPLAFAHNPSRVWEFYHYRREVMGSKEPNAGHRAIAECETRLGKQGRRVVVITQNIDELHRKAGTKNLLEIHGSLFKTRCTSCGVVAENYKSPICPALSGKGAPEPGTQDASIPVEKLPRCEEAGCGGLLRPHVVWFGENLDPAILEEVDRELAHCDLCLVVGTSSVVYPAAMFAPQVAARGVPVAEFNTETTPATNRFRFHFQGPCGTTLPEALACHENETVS
FN deposit inh: inhibitors of fibronectin matrix deposition, primary screen, AH1F cells, Alexa488-fibronectin fluorescence, plate reader | AH1F fibroblasts, overnight | inhibition, % at 12.6 µM | AID 743247, 2014 | 350,000 compounds, 0.086% hits;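 active means mean inhibition across replicates of 30% or more, regardless of how many single replicates reach that level; inconclusive means mean under 30% yet at least half of replicates reach 30%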
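Assay system: AH1F fibroblast monolayer, labelled fibronectin deposition. Amount: 10000 cells per well. Also added: labelled fibronectin 24 nM. Compound: single-point pinned compound. Incubation: cell attachment 1 h, compound and FN exposure overnight. Detection: fluorescence after three HBSS washes, excitation 485 nm, emission 525 nm. Read-out: inhibition of fibronectin deposition signal.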
DENV2 CPE: inhibitors of DENV2 cytopathic effect, primary screen, cell-based, plate reader, single concentration; CPE inhibition, % at 9.99 µM; 350,000 compounds, 1.7% hits; DENV2-infected cells, cytopathic effect rescue; in the data active means CPE inhibition above about 20%, passing the limit was not always enough; inconclusive means no clear call, values can overlap the other calls; tested in BHK-21 cells
XiGFP reactiv: activators of inactive X chromosome reactivation, primary screen, imaging, XiGFP fibroblasts, GFP high-content imaging, set 2. AID 743238, 2013. 360,000 compounds, 0.055% hits. XiGFP mouse fibroblasts, % GFP-positive cells imaging, 3 d; cells co-treated with 5-aza-dC sensitizer; scaled so ellipticine positive control = 100%. activation, % at 7.58 µM;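 active means mean normalized replicate activation at least 10% and every replicate at or above 10%; inconclusive means only one of the two criteria met; inactive means mean below 10% and not all replicates reach 10%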
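Schedule: 3 d treatment, 15 min room-temperature fixation; system: 68-5-11 XiGFP fibroblast line; buffer or medium: DMEM plus 5-aza-dC sensitizer; control set: ellipticine 6 µM positive control; compound: one concentration, pinned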
Of the large screens only hits and unclear results are named; the others gave an inactive call. The list is not random: actives were taken first. Their share in the collection is about 3.8%.

O=C(CNCC(=O)Nc1ccc(F)c(F)c1F)Nc1ccc(F)c(F)c1F	none
O=C(Cn1[nH]c(=O)c2ccccc2c1=O)OCC(=O)c1ccc(F)cc1	SIRT5 inh 16, DENV2 CPE inconclusive
COc1ccc(NC(=O)NNS(=O)(=O)c2cc(C)ccc2C)cc1OC	none
O=C(C[C@@H]1CC[C@H]2[C@@H](COC[C@H](O)CN2C(=O)c2ccncc2)O1)Nc1ccc(-c2ccccc2)cc1	DENV2 CPE 28
CCOC(=O)NNS(=O)(=O)c1cc(Br)ccc1Br	FGF22 binding 43
C[C@H]1CCCCO[C@H](CN(C)S(=O)(=O)c2ccc(Cl)cc2)[C@@H](C)CN([C@@H](C)CO)C(=O)c2cc(NC(=O)Nc3cccc4ccccc34)ccc2O1	none (no result: FGF22 binding)
NS(=O)(=O)c1ccc(CCNC(=O)c2ccc(Br)s2)cc1	FGF22 binding 43
C[C@@H]1CCCCO[C@H](CN(C)Cc2ccc(C(F)(F)F)cc2)[C@@H](C)CN([C@@H](C)CO)C(=O)c2cc(NS(=O)(=O)c3ccc(Cl)cc3)ccc2O1	none
CN(CC(=O)Nc1ccc(F)cc1)C(=O)Cn1cnc2ccc([N+](=O)[O-])cc2c1=O	SIRT5 inh 24
O=C1c2ccccc2C(=O)c2c1ccc1c(=O)n(C3CCCCC3)[nH]c21	SIRT5 inh 18.8 (no result: FGF22 binding, DENV2 CPE, XiGFP reactiv)
O=C(CSc1nc2[nH]ncc2c(=O)[nH]1)Nc1ccc(OC(F)(F)F)cc1	FGF22 binding 14
C[C@@H]1CN([C@@H](C)CO)S(=O)(=O)c2ccc(C#Cc3ccncc3)cc2O[C@@H]1CN(C)S(=O)(=O)c1ccc(F)cc1	none (no result: FN deposit inh)
CO[C@@H](C(=O)N(C)C[C@H]1OCc2ccccc2-c2ccccc2C(=O)N([C@@H](C)CO)C[C@@H]1C)c1ccccc1	SIRT5 inh 19
O=C(C[C@H]1CC[C@H]2[C@@H](COC[C@@H](O)CN2S(=O)(=O)c2ccc(F)cc2)O1)NCCN1CCCCC1	none
O=c1c2c(-c3ccccc3)csc2nc2c3ccccc3c(NCCN3CCOCC3)nn12	ARNT TACC3 PPI 74
C[C@H](CO)N1C[C@H](C)[C@@H](CN(C)C(=O)NC2CCCCC2)OCCCC[C@H](C)Oc2ccc(NC(=O)NC3CCCCC3)cc2C1=O	none
CN(C)CC1CC/C(=C\c2ccc(O)cc2)C1=O (configuration not stated)	none
Cc1c(C(=O)NCCCN2CCOCC2)oc2ccc(S(=O)(=O)N3CCOCC3)cc12	FGF22 binding 43
CCN(CC)S(=O)(=O)c1ccc(C(=O)NNC(=O)c2cccs2)cc1	none (no result: FGF22 binding, SIRT5 inh, DENV2 CPE)
COc1ccc2c3c([nH]c2c1)[C@H](CO)N(C(=O)Nc1cccc(F)c1)CC31CN(S(=O)(=O)c2ccccc2)C1	DENV2 CPE 79 (no result: FGF22 binding, ARNT TACC3 PPI, SIRT5 inh, FN deposit inh)
Cc1ccc(S(=O)(=O)Nc2cccc3c2O[C@@H](CN(C)S(=O)(=O)c2ccc(C)cc2)[C@H](C)CN([C@H](C)CO)C3=O)cc1	none (no result: FN deposit inh)
C[C@H](CO)N1C[C@H](C)[C@H](CN(C)C(=O)Nc2cc(F)ccc2F)Oc2cc(/C=C/c3ccccc3)ccc2S1(=O)=O	FGF22 binding 2.0 (no result: SIRT5 inh)
O=C(C[C@@H]1CC[C@@H]2[C@H](COC[C@@H](O)CN2C(=O)c2cnccn2)O1)NCc1ccc(Cl)cc1	none
c1cn(CCCNC2CCCCCCC2)cn1	none
CO[C@H]1CN(C)C(=O)c2cc(NC(=O)c3ccc(Oc4ccccc4)cc3)ccc2OC[C@@H](C)NC[C@H]1C	DENV2 CPE 26
C/C=C/c1cccc(-c2nc(C(=O)NC3CCC3)cc3c2[C@@H](CCO)N([S@](=O)C(C)(C)C)C3)c1	none (no result: FGF22 binding, ARNT TACC3 PPI, SIRT5 inh, DENV2 CPE)
C[C@H]1CN([C@@H](C)CO)C(=O)c2cc(NS(=O)(=O)c3cccs3)ccc2O[C@@H]1CN(C)S(=O)(=O)c1ccccc1	none (no result: FN deposit inh)
CC(C)NC(=O)N(C)C[C@@H]1OCCCC[C@H](C)Oc2ccc(NC(=O)Nc3cccc4ccccc34)cc2C(=O)N([C@H](C)CO)C[C@@H]1C	none (no result: ARNT TACC3 PPI)
C[C@H](CO)N1C[C@H](C)[C@H](CN(C)S(=O)(=O)c2ccc(Cl)cc2)OCCCC[C@H](C)Oc2ccc(NS(=O)(=O)c3ccc(F)cc3)cc2C1=O	SIRT5 inh 23, DENV2 CPE inconclusive
CCc1ccc(Nc2ccc(C(=O)O)cc2[N+](=O)[O-])cc1	none
COc1ccc(NC(=O)Nc2ccc3c(c2)C(=O)N([C@H](C)CO)C[C@@H](C)[C@@H](CN(C)C(=O)Nc2ccc(C(F)(F)F)cc2)O3)cc1	SIRT5 inh 15.3 (no result: FN deposit inh)
Cc1noc(C)c1NC(=O)Nc1ccc2c(c1)CC(=O)N([C@H](C)CO)C[C@H](C)[C@@H](CN(C)Cc1ccncc1)O2	none (no result: FN deposit inh)
C=CCOC(=O)C1=C[C@@H](C2CCCCC2)C[C@@H](OCc2ccc(CO)cc2)O1	DENV2 CPE 48
COc1ccc(NC(=O)c2ccc(NC(=O)CN3CCN(c4ccc(O)cc4)CC3)cc2)cc1	none (no result: FN deposit inh)
CN(C)C(=O)c1ccc(-c2ccc([C@H]3[C@@H](C#N)N(S(C)(=O)=O)[C@H]3CO)cc2)cc1	none
N#C[C@H]1[C@H](c2ccc(C#Cc3ccccc3F)cc2)[C@H](CO)N1C(=O)C1CC1	DENV2 CPE 30.2
COc1cc(CNCCCN2CCOCC2)ccc1OCC(=O)NC(C)(C)C	FGF22 binding 44 (no result: ARNT TACC3 PPI)
COC(=O)c1oc2ccccc2c1NC(=O)c1ccccc1O	FGF22 binding 43
Cc1c(Cl)cnc(NC(=O)COC(=O)Cc2coc3ccc4ccccc4c23)c1Cl	DENV2 CPE 86.0
Cc1ccc(CNC(=O)COC(=O)CCCOc2ccc(Cl)cc2Cl)cc1	none (no result: FN deposit inh)
CCOC(=O)C1=C(C)N(C)C(=O)NC1c1cc2c(cc1[N+](=O)[O-])OCO2 (configuration not stated)	FGF22 binding 44 (no result: DENV2 CPE)
Cc1cc(S(=O)(=O)Nc2ccc(C(=O)NCC3(N4CCCCC4)CCCCC3)cc2)ccc1F	SIRT5 inh 21
COc1ccc(S(=O)(=O)N(C)C[C@@H]2Oc3ccc(NC(=O)CCCCCC(=O)Nc4ccccc4N)cc3CC(=O)N([C@H](C)CO)C[C@@H]2C)cc1	none (no result: FN deposit inh)
Cc1ccc(S(=O)(=O)N2C[C@@H]3[C@H]4CC[C@H](C4)[C@@H]3[C@@H](C)[C@@H]2c2ccn([Si](C(C)C)(C(C)C)C(C)C)c2)cc1	DENV2 CPE 25 (no result: FN deposit inh)
COc1ccc(OC)c(-n2c(Cn3c(-c4ccccn4)nc4ccccc43)n[nH]c2=S)c1	FGF22 binding 44.0
CCc1noc(C)c1C(=O)Nc1nc(-c2cccs2)cs1	SIRT5 inh 15
